ChEMBL document CHEMBL1671716, “Antimicrobial susceptibility patterns for recent clinical isolates of anaerobic bacteria in South Korea” (2010)
Converted amounts (≈) assume the structure as drawn.

Key:
[1] = test system: Peptostreptococcus anaerobius; assay: Antimicrobial activity against Peptostreptococcus anaerobius after 48 hrs by agar dilution method; type: functional
In short: (§1)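 CLSI agar dilution (M11-A7); inoculum 10^5 CFU applied by replicator; plates incubated anaerobically 48 h at 37°C. For piperacillin-tazobactam, tazobactam held constant at 4 μg/ml.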

Prevotella buccae [2] = assay: Antimicrobial activity against Prevotella buccae assessed as percent resistant isolates after 48 hrs by agar dilution method; type: functional, Segatella buccae
In short: (§2)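 CLSI agar dilution on recent Korean clinical anaerobe isolates. Inoculum 10^5 CFU per spot by replicator. Plates incubated in an anaerobic chamber at 37°C for 48 h. For piperacillin plus tazobactam, tazobactam was held constant at 4 μg/ml. Resistance and susceptibility rates derived from MICs.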

Phocaeicola vulgatus [3] = assay: Antimicrobial activity against Bacteroides vulgatus assessed as percent resistant isolates after 48 hrs by agar dilution method; type: functional; in short: as §2
Eggerthella lenta = assay: Antimicrobial activity against Eubacterium lentum assessed as percent resistant isolates after 48 hrs by agar dilution method; type: functional; in short: as §2
Bacteroides caccae = assay: Antimicrobial activity against Bacteroides caccae assessed as percent resistant isolates after 48 hrs by agar dilution method; type: functional; in short: as §2
Bacteroides ovatus [4] = assay: Antimicrobial activity against Bacteroides ovatus after 48 hrs by agar dilution method; type: functional
In short: (§3)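 MICs on clinical anaerobe isolates by the CLSI agar dilution method. Inoculum of 10^5 CFU applied with a Steers replicator. Plates incubated 48 h at 37°C in an anaerobic chamber.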

Actinomyces naeslundii [5] = assay: Antimicrobial activity against Actinomyces naeslundii assessed as percent resistant isolates after 48 hrs by agar dilution method; type: functional; in short: as §2
Phocaeicola vulgatus [6] = assay: Antimicrobial activity against Bacteroides vulgatus assessed as percent susceptible isolates after 48 hrs by agar dilution method; type: functional
Bacteroides ovatus [7] = assay: Antimicrobial activity against Bacteroides ovatus assessed as percent resistant isolates after 48 hrs by agar dilution method; type: functional; in short: as §2
[8] = test system: Bacteroides thetaiotaomicron; assay: Antimicrobial activity against Bacteroides thetaiotaomicron assessed as percent resistant isolates after 48 hrs by agar dilution method; type: functional; in short: as §2
Finegoldia magna [9] = assay: Antimicrobial activity against Finegoldia magna after 48 hrs by agar dilution method; type: functional; in short: as §1
Schaalia meyeri [10] = assay: Antimicrobial activity against Actinomyces meyeri after 48 hrs by agar dilution method; type: functional; in short: as §3
[11] = test system: Bifidobacterium adolescentis; assay: Antimicrobial activity against Bifidobacterium adolescentis assessed as percent resistant isolates after 48 hrs by agar dilution method; type: functional; in short: as §2
[12] = test system: Peptostreptococcus anaerobius; assay: Antimicrobial activity against Peptostreptococcus anaerobius assessed as percent susceptible isolates after 48 hrs by agar dilution method; type: functional; in short: as §2
Actinomyces naeslundii [13] = assay: Antimicrobial activity against Actinomyces naeslundii after 48 hrs by agar dilution method; type: functional; in short: as §3
Prevotella buccae [14] = assay: Antimicrobial activity against Prevotella buccae assessed as percent susceptible isolates after 48 hrs by agar dilution method; type: functional, Segatella buccae; in short: as §1
Actinomyces israelii [15] = assay: Antimicrobial activity against Actinomyces israelii assessed as percent susceptible isolates after 48 hrs by agar dilution method; type: functional
Parvimonas micra = assay: Antimicrobial activity against Peptostreptococcus micros assessed as percent susceptible isolates after 48 hrs by agar dilution method; type: functional; in short: as §2
[16] = test system: Bifidobacterium adolescentis; assay: Antimicrobial activity against Bifidobacterium adolescentis after 48 hrs by agar dilution method; type: functional; in short: as §3
Actinomyces israelii [17] = assay: Antimicrobial activity against Actinomyces israelii after 48 hrs by agar dilution method; type: functional; in short: as §3
Actinomyces israelii [18] = assay: Antimicrobial activity against Actinomyces israelii assessed as percent resistant isolates after 48 hrs by agar dilution method; type: functional; in short: as §2
[19] = test system: Bacteroides thetaiotaomicron; assay: Antimicrobial activity against Bacteroides thetaiotaomicron assessed as percent susceptible isolates after 48 hrs by agar dilution method; type: functional
Finegoldia magna [20] = assay: Antimicrobial activity against Finegoldia magna assessed as percent resistant isolates after 48 hrs by agar dilution method; type: functional; in short: as §2
Prevotella intermedia [21] = assay: Antimicrobial activity against Prevotella intermedia assessed as percent resistant isolates after 48 hrs by agar dilution method; type: functional; in short: as §2
Eubacterium sp. [22] = assay: Antimicrobial activity against Eubacterium sp. after 48 hrs by agar dilution method; type: functional; in short: as §1
Schaalia odontolytica = assay: Antimicrobial activity against Actinomyces odontolyticus after 48 hrs by agar dilution method; type: functional; in short: as §3
Prevotella intermedia [23] = assay: Antimicrobial activity against Prevotella intermedia assessed as percent susceptible isolates after 48 hrs by agar dilution method; type: functional; in short: as §1
Eubacterium sp. [24] = assay: Antimicrobial activity against Eubacterium sp. assessed as percent resistant isolates after 48 hrs by agar dilution method; type: functional; in short: as §2
[25] = test system: Parabacteroides distasonis; assay: Antimicrobial activity against Bacteroides distasonis assessed as percent susceptible isolates after 48 hrs by agar dilution method; type: functional
Finegoldia magna [26] = assay: Antimicrobial activity against Finegoldia magna assessed as percent susceptible isolates after 48 hrs by agar dilution method; type: functional; in short: as §1
Anaerococcus prevotii = assay: Antimicrobial activity against Anaerococcus prevotii assessed as percent resistant isolates after 48 hrs by agar dilution method; type: functional; in short: as §2
Hoylesella oralis [27] = assay: Antimicrobial activity against Prevotella oralis assessed as percent susceptible isolates after 48 hrs by agar dilution method; type: functional
In short: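 CLSI agar dilution MIC testing of clinical isolates. 10^5 CFU spotted by replicator, plates incubated 48 h at 37°C in an anaerobic chamber. Susceptibility rates derived from the MICs.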

Prevotella bivia = assay: Antimicrobial activity against Prevotella bivia assessed as percent resistant isolates after 48 hrs by agar dilution method; type: functional; in short: as §2
Schaalia meyeri [28] = assay: Antimicrobial activity against Actinomyces meyeri assessed as percent resistant isolates after 48 hrs by agar dilution method; type: functional; in short: as §2
Eubacterium sp. [29] = assay: Antimicrobial activity against Eubacterium sp. assessed as percent susceptible isolates after 48 hrs by agar dilution method; type: functional; in short: as §1
Bacteroides fragilis = assay: Antimicrobial activity against Bacteroides fragilis assessed as percent resistant isolates after 48 hrs by agar dilution method; type: functional; in short: as §2
[30] = test system: Parabacteroides distasonis; assay: Antimicrobial activity against Bacteroides distasonis after 48 hrs by agar dilution method; type: functional; in short: as §3
Hoylesella oralis [31] = assay: Antimicrobial activity against Prevotella oralis after 48 hrs by agar dilution method; type: functional; in short: as §1

Structure (SMILES): COc1c(N2C[C@@H]3CCCN[C@@H]3C2)c(F)cc2c(=O)c(C(=O)O)cn(C3CC3)c12 [MOXIFLOXACIN]
- MIC50 [1]: 0.125 µg/mL (≈ 0.311 µM)
- MIC90 [1]: 0.25 µg/mL (≈ 0.623 µM)
- Activity (Prevotella buccae [2]): 11%
- Activity (Phocaeicola vulgatus [3]): 18%
- Activity (Eggerthella lenta): 0%
- Activity (Bacteroides caccae): 18%
- MIC50 (Bacteroides ovatus [4]): 2 µg/mL (≈ 4.98 µM)
- MIC90 (Bacteroides ovatus [4]): 16 µg/mL (≈ 39.9 µM)
- Activity (Actinomyces naeslundii [5]): 0%
- Activity (Phocaeicola vulgatus [6]): 72%
- Activity (Bacteroides ovatus [7]): 18%
- Activity [8]: 18%
- MIC50 (Finegoldia magna [9]): 0.5 µg/mL (≈ 1.25 µM)
- MIC90 (Finegoldia magna [9]): 8 µg/mL (≈ 19.9 µM)
- MIC50 (Schaalia meyeri [10]): 1 µg/mL (≈ 2.49 µM)
- MIC90 (Schaalia meyeri [10]): 2 µg/mL (≈ 4.98 µM)
- Activity [11]: 15%
- Activity [12]: 92%
- MIC50 (Actinomyces naeslundii [13]): 1 µg/mL (≈ 2.49 µM)
- MIC90 (Actinomyces naeslundii [13]): 2 µg/mL (≈ 4.98 µM)
- Activity (Prevotella buccae [14]): 56%
- Activity (Actinomyces israelii [15]): 92%
- Activity (Parvimonas micra): 8%
- MIC50 [16]: 1 µg/mL (≈ 2.49 µM)
- MIC90 [16]: 2 µg/mL (≈ 4.98 µM)
- MIC50 (Actinomyces israelii [17]): 1 µg/mL (≈ 2.49 µM)
- MIC90 (Actinomyces israelii [17]): 2 µg/mL (≈ 4.98 µM)
- Activity (Actinomyces israelii [18]): 0%
- Activity [19]: 72%
- Activity (Finegoldia magna [20]): 27%
- Activity (Prevotella intermedia [21]): 0%
- MIC50 (Eubacterium sp. [22]): 1 µg/mL (≈ 2.49 µM)
- MIC90 (Eubacterium sp. [22]): 2 µg/mL (≈ 4.98 µM)
- MIC50 (Schaalia odontolytica): 1 µg/mL (≈ 2.49 µM)
- MIC90 (Schaalia odontolytica): 2 µg/mL (≈ 4.98 µM)
- Activity (Prevotella intermedia [23]): 100%
- Activity (Eubacterium sp. [24]): 0%
- Activity [25]: 72%
- Activity (Finegoldia magna [26]): 60%
- Activity (Anaerococcus prevotii): 13%
- Activity (Hoylesella oralis [27]): 56%
- Activity (Prevotella bivia): 11%
- Activity (Schaalia meyeri [28]): 0%
- Activity (Eubacterium sp. [29]): 92%
- Activity (Bacteroides fragilis): 11%
- MIC50 [30]: 2 µg/mL (≈ 4.98 µM)
- MIC90 [30]: 16 µg/mL (≈ 39.9 µM)
- MIC50 (Hoylesella oralis [31]): 2 µg/mL (≈ 4.98 µM)
- MIC90 (Hoylesella oralis [31]): 8 µg/mL (≈ 19.9 µM)
